Data reported in the M2OR odorant receptor database.

Key:
Details in all cases: stereoisomer not certain
UniProt Q8VG27 = molecular target: T1, UniProt Q8VG27
T1 sequence (whole entry): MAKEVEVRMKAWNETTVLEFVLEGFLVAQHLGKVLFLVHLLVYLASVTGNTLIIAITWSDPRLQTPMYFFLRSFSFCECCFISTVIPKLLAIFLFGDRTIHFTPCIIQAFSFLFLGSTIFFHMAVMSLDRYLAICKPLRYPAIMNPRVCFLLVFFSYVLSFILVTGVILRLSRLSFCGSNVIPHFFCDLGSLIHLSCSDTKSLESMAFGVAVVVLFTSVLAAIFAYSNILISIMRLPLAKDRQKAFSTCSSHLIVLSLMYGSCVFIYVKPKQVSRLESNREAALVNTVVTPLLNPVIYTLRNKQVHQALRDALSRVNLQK
Procedure, shortened: (§1)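 Each entry records the cell line, G-protein, co-transfected protein and tags used. Methods varied with the source, often transient luciferase assays in mammalian cell lines. A receptor–molecule pair is called responsive (active) if the original authors judged its signal statistically different from baseline and non-responsive (inactive) otherwise.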

UniProt Q8VG53 = molecular target: T2, UniProt Q8VG53
T2 sequence (whole entry): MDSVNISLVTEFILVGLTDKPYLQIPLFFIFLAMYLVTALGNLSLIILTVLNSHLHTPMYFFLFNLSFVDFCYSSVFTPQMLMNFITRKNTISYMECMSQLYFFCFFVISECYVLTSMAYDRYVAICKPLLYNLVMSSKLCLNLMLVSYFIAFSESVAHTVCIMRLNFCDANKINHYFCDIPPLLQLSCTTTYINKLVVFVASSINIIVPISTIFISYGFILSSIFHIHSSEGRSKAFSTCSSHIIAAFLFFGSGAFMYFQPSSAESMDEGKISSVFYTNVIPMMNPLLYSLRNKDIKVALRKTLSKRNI
Procedure, shortened: as §1

UniProt Q8VG64 = molecular target: T3, UniProt Q8VG64
T3 sequence (whole entry): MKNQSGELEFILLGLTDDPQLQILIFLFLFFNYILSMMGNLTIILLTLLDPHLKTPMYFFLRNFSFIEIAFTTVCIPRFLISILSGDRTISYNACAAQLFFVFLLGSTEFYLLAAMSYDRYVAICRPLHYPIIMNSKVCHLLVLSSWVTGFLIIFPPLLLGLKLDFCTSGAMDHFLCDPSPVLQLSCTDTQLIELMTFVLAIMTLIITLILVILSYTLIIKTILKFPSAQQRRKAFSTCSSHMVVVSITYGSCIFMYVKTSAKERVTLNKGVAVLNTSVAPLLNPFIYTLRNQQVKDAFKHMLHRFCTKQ
Procedure, shortened: as §1

UniProt Q8VGB9 = molecular target: T4, UniProt Q8VGB9
T4 sequence (whole entry): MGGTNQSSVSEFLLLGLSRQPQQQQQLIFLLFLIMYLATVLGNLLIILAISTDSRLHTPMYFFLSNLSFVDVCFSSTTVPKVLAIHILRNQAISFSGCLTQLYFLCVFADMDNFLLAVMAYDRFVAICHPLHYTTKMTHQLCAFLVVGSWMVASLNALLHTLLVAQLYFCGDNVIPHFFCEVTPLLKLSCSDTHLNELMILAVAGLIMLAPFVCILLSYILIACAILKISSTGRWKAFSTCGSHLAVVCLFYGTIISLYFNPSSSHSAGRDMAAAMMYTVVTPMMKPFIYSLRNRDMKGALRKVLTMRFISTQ
Procedure, shortened: as §1

UniProt Q8VG74 = molecular target: UniProt Q8VG74
UniProt Q8VG74, sequence (Q8VG74 as listed by the source): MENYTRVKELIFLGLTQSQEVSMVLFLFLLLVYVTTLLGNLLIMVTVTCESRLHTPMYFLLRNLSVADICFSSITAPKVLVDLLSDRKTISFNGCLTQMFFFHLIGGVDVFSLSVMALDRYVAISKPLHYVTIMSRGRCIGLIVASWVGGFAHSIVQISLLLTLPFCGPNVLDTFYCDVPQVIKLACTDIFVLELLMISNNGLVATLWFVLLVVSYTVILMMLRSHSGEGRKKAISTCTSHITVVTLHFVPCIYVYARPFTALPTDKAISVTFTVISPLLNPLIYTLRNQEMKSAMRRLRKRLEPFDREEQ
Procedure, shortened: as §1

UniProt Q8VGA9 = molecular target: UniProt Q8VGA9
UniProt Q8VGA9, sequence (Q8VGA9 as listed by the source): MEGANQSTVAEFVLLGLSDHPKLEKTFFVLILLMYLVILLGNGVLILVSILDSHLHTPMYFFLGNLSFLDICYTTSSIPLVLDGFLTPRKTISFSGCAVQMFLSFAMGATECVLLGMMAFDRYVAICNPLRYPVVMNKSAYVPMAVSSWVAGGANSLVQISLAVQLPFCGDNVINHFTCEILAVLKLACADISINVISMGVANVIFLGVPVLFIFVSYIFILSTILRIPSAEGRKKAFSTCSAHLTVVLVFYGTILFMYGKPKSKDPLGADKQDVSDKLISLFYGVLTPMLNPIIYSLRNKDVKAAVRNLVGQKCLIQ
Procedure, shortened: as §1

Measured: odorant receptor agonist call

COc1nccnc1C
inactive: UniProt Q8VG27 | UniProt Q8VG53 | UniProt Q8VG64 | UniProt Q8VGB9

CCCC=O
inactive: UniProt Q8VG27 | UniProt Q8VG53 | UniProt Q8VG64 | UniProt Q8VGB9

CCC=CCCCCC=O
inactive: UniProt Q8VG27 | UniProt Q8VG53 | UniProt Q8VG64 | UniProt Q8VGB9

C=C1C2CCC(C2)C1(C)C (stereo not given)
inactive: UniProt Q8VG27 | UniProt Q8VG53 | UniProt Q8VG64 | UniProt Q8VGB9

Cc1ccc(C(C)C)c(O)c1
inactive: UniProt Q8VG27 | UniProt Q8VG53 | UniProt Q8VG64 | UniProt Q8VGB9

C=CC(=C)CCC=C(C)C
inactive: UniProt Q8VG27 | UniProt Q8VG53 | UniProt Q8VG64 | UniProt Q8VGB9

CCSSCC
inactive: UniProt Q8VG27 | UniProt Q8VG53 | UniProt Q8VG64 | UniProt Q8VGB9

CCc1ccccc1O
inactive: UniProt Q8VG27 | UniProt Q8VG53 | UniProt Q8VG64 | UniProt Q8VGB9

CCCCCCC=CC=O
inactive: UniProt Q8VG27 | UniProt Q8VG53 | UniProt Q8VG64 | UniProt Q8VGB9

C=C(CC)CCCC(C)(C)O
inactive: UniProt Q8VG27 | UniProt Q8VG53 | UniProt Q8VG64 | UniProt Q8VGB9

CC(=O)C1(C)CC2=C(CCCC2(C)C)CC1C (stereo not given)
inactive: UniProt Q8VG27 | UniProt Q8VG53 | UniProt Q8VG64 | UniProt Q8VGB9

CCCCCCCCCC=CC=O
inactive: UniProt Q8VG27 | UniProt Q8VG53 | UniProt Q8VG64 | UniProt Q8VGB9

COc1cnccn1
inactive: UniProt Q8VG27 | UniProt Q8VG53 | UniProt Q8VG64 | UniProt Q8VGB9

CC(CC=O)CCCC(C)(C)O (stereo not given)
inactive: UniProt Q8VG27 | UniProt Q8VG53 | UniProt Q8VG64 | UniProt Q8VGB9

CCCCCCCCCCCO
inactive: UniProt Q8VG27 | UniProt Q8VG53 | UniProt Q8VG64 | UniProt Q8VGB9

CCCCCCC(=O)OCCCC
inactive: UniProt Q8VG27 | UniProt Q8VG53 | UniProt Q8VG64 | UniProt Q8VGB9

CCCO
inactive: UniProt Q8VG27 | UniProt Q8VG53 | UniProt Q8VG64 | UniProt Q8VGB9

CC1CCCCCCCCCCCCC(=O)C1 (stereo not given)
inactive: UniProt Q8VG74 | UniProt Q8VGA9
